In ChEMBL document CHEMBL1130270, “Design of [R-(Z)]-(+)-alpha-(methoxyimino)-1-azabicyclo[2.2.2]octane-3-acetonitri le (SB 202026), a functionally selective azabicyclic muscarinic M1 agonist incorporating the N-methoxy imidoyl nitrile group as a novel ester bioisostere” (J Med Chem, 1997):

Tests used:
[1] = Ratio of 50% fall in heart rate to that of […] slow wave activity in anesthetized rats; format: functional
Summary of the method: (§1)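 Same anaesthetized-rat dosing as above. Ratio of iv dose giving a transient 50% fall in BP (or HR) to the iv dose giving an arecoline-equivalent (0.32 mg/kg) change in hippocampal theta power.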

Rattus norvegicus [2] = assay: Dose producing 50% fall in heart rate in anesthetized rats; format: functional
Summary of the method: (§2)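 Male Hooded Lister rats (300-380 g) under urethane anaesthesia, 37 °C. Increasing iv doses via femoral vein at 45 min intervals. BP recorded from carotid artery; HR derived from the BP signal. Peak effect within 1 min, expressed as % of predose. Value is the dose giving a transient 50% fall in mean BP or HR; 95% confidence limits.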

[3] = Partition coefficient is determined in octanol/buffer solution at pH 12; format: physicochemical
Rattus norvegicus [4] = assay: Dose producing […] rhythmic slow wave activity in anesthetized rats; format: functional
[5] = molecular target: Muscarinic acetylcholine receptor; assay: In vitro affinity evaluated using [3H]- quinuclidinyl benzilate as radioligand in rat cerebral cortex for muscarinic acetylcholine receptor; format: tissue-based
[6] = Dissociation constant is the negative logarithm of the equilibrium coefficient of the neutral and charged forms of the compound; format: physicochemical
[7] = Ratio of 50% fall blood pressure to that of rhythmic slow wave activity in anesthetized rats; format: functional; summary of the method: as §1
Rattus norvegicus [8] = assay: Dose producing 50% fall in blood pressure in anesthetized rats; format: functional; summary of the method: as §2
[9] = molecular target: Muscarinic acetylcholine receptor; assay: In vitro affinity evaluated using [3H]- oxotremorine as radioligand in rat cerebral cortex for muscarinic acetylcholine receptor; format: tissue-based
[10] = Distribution coefficient is the ratio of concentration in lipid phase to the concentration of compound in aqueous phase.; format: physicochemical
Summary of the method: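 Calculated for pH 7.3, not measured. D is the concentration of compound in the lipid phase divided by the concentration of all species in the aqueous phase.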

[11] = molecular target: T1, Muscarinic acetylcholine receptor M2 (Homo sapiens, UniProt P08172); assay: In vitro affinity is evaluated, using quinuclidynyl benzylate (QNB) as radioligand in human cloned Muscarinic acetylcholine receptor M2
T1 sequence (P08172 whole entry): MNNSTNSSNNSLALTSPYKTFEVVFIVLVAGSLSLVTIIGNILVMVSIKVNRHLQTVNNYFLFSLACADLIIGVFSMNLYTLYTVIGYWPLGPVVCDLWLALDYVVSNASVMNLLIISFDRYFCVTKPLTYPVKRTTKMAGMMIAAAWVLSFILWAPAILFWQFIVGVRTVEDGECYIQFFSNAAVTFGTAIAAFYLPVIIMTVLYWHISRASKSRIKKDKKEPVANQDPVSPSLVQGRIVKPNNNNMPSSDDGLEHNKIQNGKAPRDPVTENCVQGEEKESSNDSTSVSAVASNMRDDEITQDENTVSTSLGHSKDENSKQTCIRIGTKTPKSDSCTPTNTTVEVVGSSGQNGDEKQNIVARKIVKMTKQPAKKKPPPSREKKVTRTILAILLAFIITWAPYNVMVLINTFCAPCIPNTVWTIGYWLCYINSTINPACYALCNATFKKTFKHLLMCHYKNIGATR

[12] = molecular target: Muscarinic acetylcholine receptor M3 (Homo sapiens, UniProt P20309); assay: In vitro affinity is evaluated, using quinuclidynyl benzylate (QNB) as radioligand in human cloned Muscarinic acetylcholine receptor M3
[13] = molecular target: T2, Muscarinic acetylcholine receptor M4 (Homo sapiens, UniProt P08173); assay: In vitro affinity is evaluated, using quinuclidynyl benzylate (QNB) as radioligand in human cloned Muscarinic acetylcholine receptor M4
T2 sequence (P08173 whole entry): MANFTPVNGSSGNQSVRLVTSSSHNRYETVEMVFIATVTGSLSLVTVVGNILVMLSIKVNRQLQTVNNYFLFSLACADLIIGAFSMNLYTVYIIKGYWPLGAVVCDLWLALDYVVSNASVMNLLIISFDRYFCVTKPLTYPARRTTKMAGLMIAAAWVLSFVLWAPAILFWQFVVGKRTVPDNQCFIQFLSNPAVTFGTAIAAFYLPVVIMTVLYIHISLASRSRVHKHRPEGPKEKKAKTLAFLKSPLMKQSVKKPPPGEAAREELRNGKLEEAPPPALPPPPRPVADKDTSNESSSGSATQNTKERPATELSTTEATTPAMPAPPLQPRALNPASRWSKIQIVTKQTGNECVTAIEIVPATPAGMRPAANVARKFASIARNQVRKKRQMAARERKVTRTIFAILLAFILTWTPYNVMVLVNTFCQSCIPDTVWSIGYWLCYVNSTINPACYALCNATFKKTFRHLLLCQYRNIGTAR

[14] = molecular target: T3, Muscarinic acetylcholine receptor M1 (Homo sapiens, UniProt P11229); assay: In vitro affinity against human Muscarinic acetylcholine receptor M1 using quinuclidynyl benzylate (QNB)
T3 sequence (P11229 whole entry): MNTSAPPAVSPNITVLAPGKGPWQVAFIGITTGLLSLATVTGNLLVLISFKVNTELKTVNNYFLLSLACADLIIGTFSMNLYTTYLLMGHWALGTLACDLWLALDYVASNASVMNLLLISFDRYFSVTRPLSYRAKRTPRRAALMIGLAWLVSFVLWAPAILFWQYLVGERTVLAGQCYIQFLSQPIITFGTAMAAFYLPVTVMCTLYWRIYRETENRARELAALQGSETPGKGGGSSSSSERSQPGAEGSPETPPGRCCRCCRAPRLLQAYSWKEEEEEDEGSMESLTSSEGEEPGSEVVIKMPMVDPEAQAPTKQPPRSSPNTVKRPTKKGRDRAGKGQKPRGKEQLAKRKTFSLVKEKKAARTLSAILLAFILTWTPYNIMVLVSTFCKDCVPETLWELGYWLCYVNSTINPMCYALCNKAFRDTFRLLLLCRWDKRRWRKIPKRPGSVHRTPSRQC

Rattus norvegicus [15] = assay: Dose producing 50 % fall in mean blood pressure in anesthetized rats; format: functional; summary of the method: as §2
Rattus norvegicus [16] = assay: Dose producing 50 % fall in heart rate in anesthetized rats; format: functional; summary of the method: as §2
Rattus norvegicus [17] = organism: Rattus norvegicus; assay: Dose inducing hippocampal rhythmic slow wave activity; format: functional, Hippocampus
Summary of the method: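 Male Hooded Lister rats (300-380 g) under urethane anaesthesia, pretreated with atropine methyl nitrate 0.1 mg/kg iv. Dosing iv via femoral vein, saline vehicle. Bipolar electrode in right hippocampal CA1; EEG sampled at 128 Hz. Read-out is change in mean theta power (3–7 Hz).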

Mus musculus [18] = assay: Tremorigenic effects were assessed in mice after subcutaneous administration of the compound; format: functional; conditions: sc
Summary of the method: (§3)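 Male CD1 mice (25-35 g), dosed sc. Tremor scored subjectively: 0 absent, 1 mild, 2 moderate, 3 severe.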

Rattus norvegicus [19] = assay: Extrapyramidal effects was assessed from the dose producing tremors in anesthetized rats
Mus musculus [20] = organism: Mus musculus; assay: Extrapyramidal effects was assessed from the dose producing tremors; format: functional; summary of the method: as §3
Rattus norvegicus [21] = organism: Rattus norvegicus; assay: Dose producing […] rhythmic slow wave activity in rat
[22] = Ratio of 50% fall in blood pressure to that of rhythmic slow wave activity in anesthetized rats; format: functional; summary of the method: as §1
[23] = Ratio of IC50 QNB to that of OXO-M was determined; format: functional
Summary of the method: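 Rat cerebral cortex binding: IC50 for displacement of the antagonist [3H]QNB divided by IC50 for displacement of the agonist [3H]oxotremorine-M, used as an efficacy index.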

[24] = Ratio of 50% fall in heart rate to that of in blood pressure in anesthetized rats; format: functional

Sequence of Muscarinic acetylcholine receptor M3 (P20309 whole entry): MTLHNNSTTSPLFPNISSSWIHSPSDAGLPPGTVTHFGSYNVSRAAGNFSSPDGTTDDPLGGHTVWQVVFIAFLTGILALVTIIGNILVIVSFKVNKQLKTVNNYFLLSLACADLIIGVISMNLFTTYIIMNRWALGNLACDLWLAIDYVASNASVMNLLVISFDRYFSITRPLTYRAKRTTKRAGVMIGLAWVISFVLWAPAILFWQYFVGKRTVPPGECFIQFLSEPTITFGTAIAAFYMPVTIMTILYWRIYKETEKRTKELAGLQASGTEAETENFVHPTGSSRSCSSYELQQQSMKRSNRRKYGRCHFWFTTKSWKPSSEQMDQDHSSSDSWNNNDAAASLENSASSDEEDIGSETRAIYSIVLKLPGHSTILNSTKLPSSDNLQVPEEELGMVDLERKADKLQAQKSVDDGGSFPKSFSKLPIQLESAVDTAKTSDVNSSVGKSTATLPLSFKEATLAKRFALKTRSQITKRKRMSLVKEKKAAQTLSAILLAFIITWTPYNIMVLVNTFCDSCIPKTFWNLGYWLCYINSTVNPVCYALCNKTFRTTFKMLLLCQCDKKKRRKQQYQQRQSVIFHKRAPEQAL

SMILES | Ratio [1] | ED50 (Rattus norvegicus [2]) [mg/kg] | ED Arec (Rattus norvegicus [4]) [mg/kg] | IC50 [5] [nM] | Ratio [7] | ED50 (Rattus norvegicus [8]) [mg/kg] | IC50 [9] [nM] | other results
CO/N=C(\F)C12CCCN(CC1)C2 (stereo unspecified) | 2 | 0.024 |  |  |  |  |  | logD [3]: 1.01
CO/N=C(/C)C12CCCN(CC1)C2 (stereo unspecified) | 0.6 | 0.042 | 0.068 | 3400 | 1 | 0.068 | 46 | pKa [6]: 10.1; logD [3]: 1.65; logD [10]: -1.13
CO/N=C(\C#N)C12CCN(CC1)C2 | 0.79 | 0.0044 | 0.0056 |  | 1.8 | 0.01 |  | IC50 [11]: 240 nM; IC50 [12]: 300 nM; IC50 [13]: 495 nM; IC50 [14]: 1650 nM
CC#CCO/N=C/[C@H]1CN2CC[C@H]1C2 |  |  |  | 2900 |  |  | 115 | 
CO/N=C(\C#N)[C@H]1CN2CCC1CC2 [SABCOMELINE] | >18.8 |  |  | 310 | >18.8 |  | 14 | ED50 (Rattus norvegicus [15]): > 0.32 mg/kg; ED50 (Rattus norvegicus [16]): > 0.32 mg/kg; IC50 [11]: 180 nM; ED Arec (Rattus norvegicus [17]): 0.017 mg/kg; ED50 (Mus musculus [18]): > 10 mg/kg; IC50 [12]: 60 nM; IC50 [13]: 90 nM; IC50 [14]: 170 nM; ED50 (Rattus norvegicus [19]): 0.12 mg/kg
CO/N=C(/C#N)C1CN2CCC1CC2 (stereo unspecified) |  |  |  | 1300 |  |  | 240 | 
CO/N=C(\C#N)[C@H]1CN2CC[C@H]1C2 | 2.8 | 0.009 | 0.0032 | 2300 | 4.7 | 0.015 | 23 | IC50 [11]: 610 nM; IC50 [12]: 380 nM; IC50 [13]: 800 nM; IC50 [14]: 1180 nM
CO/N=C(\Br)[C@@H]1CN2CC[C@H]1C2 |  |  |  | 2300 |  |  | 170 | 
C=CCO/N=C/[C@H]1CN2CC[C@H]1C2 |  |  |  | 9700 |  |  | 250 | 
O=C1CCCN1CC#CCN1CCCC1 [OXOTREMORINE] |  |  |  |  |  |  |  | ED50 (Mus musculus [18]): 0.07 mg/kg; Activity (Mus musculus [20]): 3; ED Arec (Rattus norvegicus [21]): 0.023 mg/kg
CO/N=C(\C#N)C1CN2CCC1CC2 (stereo unspecified) | >10.9 | > 0.56 |  |  | >10.9 |  |  | logD [3]: 1.56
CCN1C(=O)CC2(CCN(C)CC2)C1=O |  |  |  |  |  |  |  | ED50 (Mus musculus [18]): 3.8 mg/kg; Activity (Mus musculus [20]): 8.6; ED Arec (Rattus norvegicus [21]): 0.35 mg/kg
CCO/N=C/[C@H]1CN2CC[C@H]1C2 |  |  |  |  |  |  |  | Ratio [22]: >7.8; ED50 (Rattus norvegicus [16]): > 1.8 mg/kg; Ratio [23]: 23; Ratio [24]: >7.8
CO/N=C(\Cl)[C@@H]1CN2CC[C@H]1C2 |  |  |  | 8880 |  |  | 100 | 
CO/N=C(\C)C1CN2CCC1CC2 (stereo unspecified) | >1 | > 0.32 |  |  | >1 | > 0.32 |  | logD [3]: 1.88
CO/N=C(\C#N)[C@@H]1CN2CCC1CC2 |  | > 1 | >1 | 1130 |  | > 1 | 140 | 
CO/N=C(\F)[C@H]1CN2CC[C@H]1C2 |  |  |  |  |  |  | 8.5 | 
CO/N=C/[C@H]1CN2CC[C@H]1C2 |  |  |  |  |  |  |  | IC50 [11]: 220 nM; IC50 [12]: 2200 nM; IC50 [13]: 1100 nM; Ratio [24]: 1.5; IC50 [14]: 10000 nM
CO/N=C(\C#N)[C@@H]1CN2CC[C@H]1C2 | 4.2 | 0.021 | 0.005 | 3175 | 4.8 | 0.024 | 21 | IC50 [11]: 700 nM; IC50 [12]: 1200 nM; IC50 [13]: 975 nM; IC50 [14]: 1500 nM
C#CCO/N=C/[C@H]1CN2CC[C@H]1C2 |  |  |  |  |  |  |  | Ratio [24]: 3.7
CO/N=C(\Cl)C12CCCN(CC1)C2 (stereo unspecified) | 8.3 | 0.24 | 0.032 |  | 10 |  |  | logD [3]: 2.12
COC(=O)C1=CCCN(C)C1 [ARECOLINE] |  | 0.024 | 0.32 |  |  | 0.022 |  | 
